Assay results reported in ChEMBL document CHEMBL1148736, “N-Acylthiadiazolines, a new class of liver X receptor agonists with selectivity for LXRbeta” (J Med Chem, 2007).
Calls of active or inactive are those of the source. No cut-off for these calls is given here.

Legend:
[1] = biological target: T1, Glucocorticoid receptor (Homo sapiens) (UniProt P04150); assay: Activity at GR by cell based assay; format: functional
T1 sequence (whole entry): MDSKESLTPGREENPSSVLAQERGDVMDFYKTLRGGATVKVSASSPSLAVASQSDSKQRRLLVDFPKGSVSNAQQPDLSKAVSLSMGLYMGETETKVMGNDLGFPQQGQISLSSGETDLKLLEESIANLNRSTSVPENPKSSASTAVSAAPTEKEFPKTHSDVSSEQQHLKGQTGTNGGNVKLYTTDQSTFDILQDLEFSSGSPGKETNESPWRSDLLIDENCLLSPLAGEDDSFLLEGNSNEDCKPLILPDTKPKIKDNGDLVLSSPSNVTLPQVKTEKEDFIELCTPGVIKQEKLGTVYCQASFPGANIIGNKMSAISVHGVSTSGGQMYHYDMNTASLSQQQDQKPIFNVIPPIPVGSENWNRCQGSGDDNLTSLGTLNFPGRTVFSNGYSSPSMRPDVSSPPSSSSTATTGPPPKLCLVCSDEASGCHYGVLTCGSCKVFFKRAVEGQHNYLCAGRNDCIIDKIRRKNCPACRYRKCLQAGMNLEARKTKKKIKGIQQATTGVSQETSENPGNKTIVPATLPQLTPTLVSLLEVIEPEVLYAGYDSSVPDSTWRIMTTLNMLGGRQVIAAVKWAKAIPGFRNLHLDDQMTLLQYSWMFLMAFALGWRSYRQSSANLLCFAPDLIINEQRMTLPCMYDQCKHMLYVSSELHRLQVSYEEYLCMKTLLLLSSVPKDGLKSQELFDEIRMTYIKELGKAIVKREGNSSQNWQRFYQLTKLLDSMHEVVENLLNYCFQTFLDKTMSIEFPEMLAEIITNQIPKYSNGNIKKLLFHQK

Liver = assay: Effect on SREBP1c gene expression in C57BL/6 mouse liver; format: functional, tissue-based
Method in brief: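 Male C57BL/6 mice, 10 weeks old, chow-fed, gavaged daily with vehicle or compound (20–200 mpk) for 3 days. Fasted overnight before the last dose; killed 3 h later. Tissue RNA analysed by TaqMan qRT-PCR.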

Macrophage = assay: Induction of ABCA1 gene expression in LXRbeta deficient mouse macrophages; format: functional, cell-based
Method in brief: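 Thioglycollate-elicited peritoneal macrophages from LXR-null mice, plated 24 h. Treated as for THP-1 without PMA: 2% lipoprotein-deficient serum medium, compound in DMSO for 24 h. ABCA1 mRNA by TaqMan qRT-PCR with 36B4 control, fold vs DMSO. Two concentrations used.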

[2] = biological target: T2, Oxysterols receptor LXR-beta (Homo sapiens) (UniProt P55055); assay: Agonist activity at GAL-linked human LXRbeta expressed in THP1 cells assessed as stimulation of co-activator recruitment by FRET assay relative to GW-3965; format: functional
T2 sequence (whole entry): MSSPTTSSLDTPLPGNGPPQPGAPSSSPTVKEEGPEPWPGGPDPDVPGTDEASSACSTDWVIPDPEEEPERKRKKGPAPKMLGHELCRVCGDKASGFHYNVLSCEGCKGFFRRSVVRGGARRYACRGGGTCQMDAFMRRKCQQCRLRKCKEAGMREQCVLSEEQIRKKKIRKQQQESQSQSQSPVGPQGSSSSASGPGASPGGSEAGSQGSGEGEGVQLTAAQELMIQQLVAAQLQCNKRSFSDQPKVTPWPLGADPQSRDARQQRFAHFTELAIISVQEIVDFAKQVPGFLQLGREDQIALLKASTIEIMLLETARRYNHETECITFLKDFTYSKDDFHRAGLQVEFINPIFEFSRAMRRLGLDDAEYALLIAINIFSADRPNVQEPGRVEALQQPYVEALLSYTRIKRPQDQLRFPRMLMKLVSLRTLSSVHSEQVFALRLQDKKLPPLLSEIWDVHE
Method in brief: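 Cell-free TR-FRET coactivator recruitment: 20 nM His-tagged hLXRα or hLXRβ, 300 nM biotinylated SRC-1 peptide, Eu-anti-His antibody, APC-streptavidin. 12-point curves from 20 µM; 1 h at 37 °C. Duplicate. %E = maximal coactivator recruitment relative to reference dual agonist in same experiment.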

[3] = biological target: T3, Bile acid receptor (Homo sapiens) (UniProt Q96RI1); assay: Activity at FXR by cell based assay; format: functional
T3 sequence (whole entry): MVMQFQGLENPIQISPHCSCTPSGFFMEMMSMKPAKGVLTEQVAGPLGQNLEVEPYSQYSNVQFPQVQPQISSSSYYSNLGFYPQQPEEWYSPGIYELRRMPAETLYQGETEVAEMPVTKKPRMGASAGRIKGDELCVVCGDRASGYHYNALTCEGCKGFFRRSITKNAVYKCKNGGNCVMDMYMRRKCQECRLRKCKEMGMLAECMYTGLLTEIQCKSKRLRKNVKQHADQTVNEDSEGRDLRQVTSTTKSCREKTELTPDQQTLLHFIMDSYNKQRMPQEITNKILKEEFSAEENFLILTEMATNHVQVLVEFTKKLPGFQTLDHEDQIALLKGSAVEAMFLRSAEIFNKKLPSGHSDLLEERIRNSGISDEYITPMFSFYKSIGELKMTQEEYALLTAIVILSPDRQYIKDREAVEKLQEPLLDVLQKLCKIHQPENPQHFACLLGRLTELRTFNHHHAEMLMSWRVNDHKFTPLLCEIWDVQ

[4] = Volume of distribution at steady state in C57BL/6 mouse at 5 mg/kg, iv; format: ADME, organism-based; design: dose 5 mg/kg, route intravenous; details: in vivo, read-out: Vss
Method in brief: (§1)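 Mouse PK study, IV and PO; compound formulated at 2.5 mg/mL in PEG300/Tween 80 (4:1). IV dose 5 mpk (AUC, Cmax, clearance, Vss); oral dose 20 mpk (AUC, Cmax, bioavailability, t1/2).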

[5] = Cmax in C57BL/6 mouse at 5 mg/kg, iv; format: ADME, organism-based; design: dose 5 mg/kg, route intravenous; details: in vivo; method in brief: as §1
[6] = AUC in C57BL/6 mouse at 5 mg/kg, iv; format: ADME, organism-based; design: dose 5 mg/kg, route intravenous; details: plasma; method in brief: as §1

Activity [1]: inactive | Efficacy [2]: 99% | Activity [3]: inactive | Vd [4]: 1.65 L/kg | Cmax [5]: 20.4 µM | AUC [6]: 7140 ng·h/mL
Compound: COc1cccc(C2SC(c3ccc(Cl)cc3)=NN2C(=O)c2c(F)cc(F)cc2F)c1OC (racemic)
Activity (Liver): inactive | Activity (Macrophage): Active
